The source made the active and inactive calls. No cut-off for these calls is given here. Residues, ends and D or L forms follow the SMILES beside them.

Series [1] in a line: Selectivity index, ratio of IC50 for ovine COX1 to IC50 for human recombinant COX2. A digest of the protocol:
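Ovine COX-1 and human recombinant COX-2 with heme are preincubated with inhibitor for 10 min at 37 °C. Arachidonic acid is then added for 2 min at 37 °C. Prostaglandins are quantified by competitive AChE-tracer EIA, read at 420 nm. Four concentrations (10^-5 to 10^-8 M) are tested in triplicate. IC50 is taken from the dose-response curve of the mean % inhibition.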

Series [2] concerns Mus musculus. The series is described as follows: Analgesic activity in Swiss albino mouse assessed as reduction in capsaicin-induced paw licking at 5 mg/kg, ip dosed 30 mins before capsaicin injection measured for 10 mins relative to control. The class given is functional. A digest of the protocol: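 Swiss albino mice of either sex (25-35 g), kept at 22 ± 2 °C on a 12 h light/dark cycle with free food and water. 5 animals per group. Capsaicin (1.6 μg in 20 μL) is injected into the plantar surface of the hind paw. Pain is scored as the number of paw lickings over 10 min.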

In series [3] the test system is Mus musculus. The series is described as follows: Analgesic activity in Swiss albino mouse assessed as reduction in capsaicin-induced paw licking at 5 to 10 mg/kg, ip dosed 30 mins before capsaicin injection measured for 10 mins in presence of voltage-gated sodium channel opener veratrine pre-treated 30 mins before compound dosing. The class given is functional, organism-based. A digest of the protocol:
(§1)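 Mice of either sex (25-35 g), 5 per group. The modulator is given 30 min before the test compound, and capsaicin 30 min after that: substance P 10 µg/kg, L-arginine 40 mg/kg, L-NAME 20 mg/kg, veratrine 125 µg/kg, A23187 20 µg/kg, glipizide 30 µg/kg. Capsaicin is 1.6 μg in 20 μL intraplantar. Paw lickings are counted for 10 min.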

Series [4] deals with Mus musculus. The series is described as follows: Analgesic activity in Swiss albino mouse assessed as reduction in capsaicin-induced paw licking at 5 to 10 mg/kg, ip dosed 30 mins before capsaicin injection measured for 10 mins in presence of nitric oxide synthase inhibitor L-NAME pre-treated 30 mins before compound dosing. The class given is functional, organism-based. The essentials:
as §1

For series [5], the target named is Prostaglandin G/H synthase 1 (Homo sapiens) (UniProt P23219). The series is described as follows: Binding affinity to COX1 (unknown origin) at 100 uM by isothermal titration calorimetry. The essentials: (§2)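 Isothermal titration calorimetry in HEPES buffer, pH 7.4. The ligand stock is 100 μM in ethanol/HEPES (1:99). The syringe is stirred at 500 rpm and delivers 19 injections of 2 μL into the enzyme-containing cell at 120 s intervals. Heats from buffer-only control titrations are subtracted. The fit gives Ka, ΔH and ΔS. Run in triplicate.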
Chain of Prostaglandin G/H synthase 1 (Homo sapiens) (P23219 whole entry): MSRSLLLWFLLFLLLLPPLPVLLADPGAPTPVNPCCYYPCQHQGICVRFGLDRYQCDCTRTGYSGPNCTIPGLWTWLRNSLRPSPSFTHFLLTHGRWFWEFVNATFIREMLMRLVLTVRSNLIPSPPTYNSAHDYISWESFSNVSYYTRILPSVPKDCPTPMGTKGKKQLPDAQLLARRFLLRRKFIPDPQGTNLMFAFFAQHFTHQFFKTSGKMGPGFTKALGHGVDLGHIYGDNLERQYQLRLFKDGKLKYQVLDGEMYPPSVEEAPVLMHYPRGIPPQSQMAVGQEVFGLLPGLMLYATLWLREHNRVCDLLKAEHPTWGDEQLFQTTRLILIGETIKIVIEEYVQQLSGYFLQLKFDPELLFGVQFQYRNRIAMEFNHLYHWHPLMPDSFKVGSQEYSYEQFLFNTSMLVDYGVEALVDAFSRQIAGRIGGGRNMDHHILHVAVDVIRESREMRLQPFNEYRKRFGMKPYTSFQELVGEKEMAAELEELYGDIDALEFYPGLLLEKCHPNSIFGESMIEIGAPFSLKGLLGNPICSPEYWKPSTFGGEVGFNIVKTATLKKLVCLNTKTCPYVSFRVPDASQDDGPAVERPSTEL
Background: In ITC the heat of successive injections is recorded.

In series [6] the test system is Mus musculus. The series is described as follows: Analgesic activity in Swiss albino mouse assessed as reduction in capsaicin-induced paw licking at 5 to 10 mg/kg, ip dosed 30 mins before capsaicin injection measured for 10 mins in presence of nitric oxide precursor L-arginine pre-treated 30 mins before compound dosing. The class given is functional, organism-based. A digest of the protocol: as §1

Series [7] addresses T1, Prostaglandin G/H synthase 2 (Homo sapiens) (UniProt P35354).
T1 sequence (whole entry): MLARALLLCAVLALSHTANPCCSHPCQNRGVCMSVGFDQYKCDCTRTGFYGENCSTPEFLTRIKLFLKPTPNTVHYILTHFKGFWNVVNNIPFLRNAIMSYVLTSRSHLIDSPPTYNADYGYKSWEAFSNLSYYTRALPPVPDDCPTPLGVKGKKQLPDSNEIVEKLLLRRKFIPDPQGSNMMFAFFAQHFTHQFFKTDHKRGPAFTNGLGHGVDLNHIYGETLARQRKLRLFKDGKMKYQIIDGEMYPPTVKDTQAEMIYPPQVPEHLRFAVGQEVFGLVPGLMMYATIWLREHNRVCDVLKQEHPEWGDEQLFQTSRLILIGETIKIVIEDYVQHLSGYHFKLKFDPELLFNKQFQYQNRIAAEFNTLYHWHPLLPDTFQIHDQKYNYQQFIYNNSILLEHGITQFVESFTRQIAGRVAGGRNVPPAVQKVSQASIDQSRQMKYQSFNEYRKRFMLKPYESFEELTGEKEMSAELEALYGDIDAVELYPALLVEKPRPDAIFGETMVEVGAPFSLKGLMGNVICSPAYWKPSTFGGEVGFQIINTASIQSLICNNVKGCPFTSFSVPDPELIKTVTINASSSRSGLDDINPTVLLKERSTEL
The series can be described thus: Binding affinity to COX2 (unknown origin) at 100 uM by isothermal titration calorimetry. The essentials: as §2

Series [8] relates to Mus musculus. The series can be described thus: Analgesic activity in Swiss albino mouse assessed as reduction in capsaicin-induced paw licking at 5 to 10 mg/kg, ip dosed 30 mins before capsaicin injection measured for 10 mins in presence of […] A23187 pre-treated 30 mins before compound dosing. The class given is functional, organism-based. A digest of the protocol: as §1

Series [9] deals with Mus musculus. The series can be described thus: Analgesic activity in Swiss albino mouse assessed as reduction in capsaicin-induced paw licking at 5 to 10 mg/kg, ip dosed 30 mins before capsaicin injection measured for 10 mins in presence of ATP-sensitive potassium channel blocker glipizide pre-treated 30 mins before compound dosing. The class given is functional, organism-based. The essentials:
as §1

Series [10] has as its system Mus musculus. The series is described as follows: Acute toxicity in Swiss albino mouse assessed as gross behavioral abnormality up to 2000 mg/kg, po administered as single dose through gavage measured continuously for first 4 hrs and periodically for 24 hrs up to 14 days. The note with it: in vivo. The class given is organism-based. A digest of the protocol: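 Swiss albino mice of either sex (25-35 g), housed at 22 ± 2 °C on a 12 h light/dark cycle. Per OECD 2001 guidance, groups of three received vehicle or 50, 300 or 2000 mg Kg⁻¹ after 4 h fasting. The animals were watched continuously for the first 4 h and then periodically over 24 h for gross behavioural abnormality.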

For orientation: inhibition in vivo means the change of the read-out against control, counted positive when it falls. Turning to `COC(=O)[C@H](CC(C)C)NC(=O)[C@H](Cc1ccccc1)NC(=O)CNC(=O)CN` (H-GGFL-OMe), the Ratio IC50 in series [1] was determined as 100. Further, in the series with Mus musculus [2], the inhibition in vivo at 5 mg/kg was 80%. For the same compound, the outcome with Mus musculus [3], in the series with Mus musculus [4], with Mus musculus [8] and in the series on Mus musculus [9] was Active. The Ka in [5] was determined as 0.41 ×10³ /M; in [7], 6.1 ×10⁴ /M. Besides, the result with Mus musculus [6] was inactive. The Activity result with Mus musculus [10] was “Non-toxic”.

(Values after ChEMBL document CHEMBL3808358, “Rational Design of Small Peptides for Optimal Inhibition of Cyclooxygenase-2: Development of a Highly Effective Anti-Inflammatory Agent” (J Med Chem, 2016).)
